According to paper PMC6467724 (Journal of medicinal chemistry, 2018):

Legend:
[1] = Microsomal stability assay, human liver microsomes; format: in vitro ADME; conditions: for Clhep (hepatic clearance), Human: predicted from Clint, Qh 21 mL/min/kg
[2] = Microsomal stability assay, rat liver microsomes; format: in vitro ADME, rat (male Sprague-Dawley); conditions: for Clhep (hepatic clearance), Rat: predicted from Clint, Qh 70 mL/min/kg
[3] = Microsomal stability assay, mouse liver microsomes; format: in vitro ADME, mouse (male CD-1); conditions: for Clhep (hepatic clearance), Mouse: predicted from Clint, Qh 90 mL/min/kg
[4] = PK and tissue distribution assay, single oral dose; format: in vivo, BALB/c mice; conditions: for concentration at 4 h: BALB/c, mouse, po, 25 mg/kg
[5] = mice, oral doses up to 200 mg/kg; cited from earlier work
[6] = test system: Y strain T. cruzi CYP51A; assay: CYP51 activity inhibition; format: biochemical, Trypanosoma cruzi; conditions: Figure S1
Procedure, shortened: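 Y-strain T. cruzi CYP51A was expressed in E. coli and purified. Substrate was [3-3H]eburicol at 50 μM final and test compound at 1.1 μM final. After 60 s preincubation at 37 °C, 100 μM NADPH started the reaction. It ran 60 min, EtOAc extraction stopped it, and % inhibition was measured in triplicate, mean ± SD.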

[7] = biological target: Y strain T. cruzi CYP51A; assay: Spectral titration; format: binding, Trypanosoma cruzi; conditions: 0.5 μM CYP51, inhibitor 0.1–1 μM
Procedure, shortened: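 Y-strain T. cruzi CYP51A was expressed in E. coli and purified. It was titrated at 0.5 μM with test compound (0.1–1 μM) in 5 cm pathlength cuvettes. Difference spectra were read as Δ(A430−A411). Apparent dissociation constants came from nonlinear fits of absorbance change versus ligand concentration to the Morrison quadratic (tight-binding) equation.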

[8] = biological target: L. infantum CYP51 (Leishmania infantum, UniProt A2TEF2); assay: Spectral titration; format: binding; conditions: 0.5 μM CYP51, inhibitor 0.1–1 μM
[9] = Mouse acute toxicity assay; format: in vivo; conditions: single oral dose 200 mg/kg, mice n=3, 48 h
[10] = human pooled liver microsomes 0.5 mg/mL, 1 μM test compound
[11] = rat pooled liver microsomes 0.5 mg/mL, 1 μM test compound
[12] = mouse pooled liver microsomes 0.5 mg/mL, 1 μM test compound
[13] = Balb/c mice, single oral dose 25 mg/kg
[14] = 4 hours after single oral 25 mg/kg, Balb/c mice, ±SEM, n=2, nd = below 0.1 μM

Compound	Clint (estimated intrinsic clearance), Human [1, 10]	Clhep (hepatic clearance), Human [1]	Clhep (hepatic clearance), Rat [2]	Clint (estimated intrinsic clearance), Rat [2, 11]	Clint (estimated intrinsic clearance), Mouse [3, 12]	Clhep (hepatic clearance), Mouse [3]	Plasma life time (time until the compound becomes undetectable) [4, 13]	other results
O=C(N[C@@H](Cn1ccnc1)c1ccc(-c2ccc(F)cc2)cc1Cl)c1ccc(-c2nnc(-c3ccccc3)o2)cc1 [VFV-Cl, (R)-N-(1-(3-Chloro-4´-fluoro-[1,1´-biphenyl]-4-yl)-2-(1H-imidazol-1-yl)ethyl)-4-(5-phenyl-1,3,4-oxadiazol-2-yl)benzamide]	13.9 mL/min/kg body weight	8.35 mL/min/kg body weight	23.6 mL/min/kg body weight	35.5 mL/min/kg body weight	59.8 mL/min/kg body weight	35.9 mL/min/kg body weight		Increase of concentrations in tissues at 50 mg/kg ([4]; 50 mg/kg vs 25 mg/kg, data not shown): about 1.5 fold; Metabolism ([M+34] metabolite) when extracted from mice plasma ([4]; 3 and 10 h after single oral 25 mg/kg, HPLC (Figure 4)): almost no metabolism
O=C(N[C@@H](Cn1ccnc1)c1ccc(-c2ccc(F)cc2)cc1F)c1ccc(-c2nnc(-c3ccccc3)o2)cc1 [VFV, (R)-N-(1-(3,4′-difluoro-[1,1′-biphenyl]-4-yl)-2-(1H-imidazol-1-yl)ethyl)-4-(5-phenyl-1,3,4-oxadiazol-2-yl)benzamide, reference compound]	29.9 mL/min/kg body weight	12.3 mL/min/kg body weight	14.2 mL/min/kg body weight	17.7 mL/min/kg body weight	145 mL/min/kg body weight	55.6 mL/min/kg body weight	>24 h	Acute toxicity [5]: no acute toxicity
O=C(N[C@@H](Cn1ccnc1)c1c(F)cc(-c2ccc(F)cc2)cc1F)c1ccc(-c2nnc(-c3ccccc3)o2)cc1 [Compound 7, (R)-N-(2-(1H-Imidazol-1-yl)-1-(3,4´,5-trifluoro-[1,1′-biphenyl]-4-yl)ethyl)-4-(5-phenyl-1,3,4-oxadiazol-2-yl)benzamide]	19.4 mL/min/kg body weight	10.1 mL/min/kg body weight	31.1 mL/min/kg body weight	55.8 mL/min/kg body weight	237 mL/min/kg body weight	65.2 mL/min/kg body weight	>24 h	Inhibition of Y strain T. cruzi CYP51A enzymatic activity [6]: completely inhibited; Apparent binding affinity to Y strain T. cruzi CYP51A [7]: low nanomolar concentration range; Apparent binding affinity to L. infantum CYP51 [8]: low nanomolar concentration range; Acute toxicity, clinical observation [9]: No detectable side effects
O=C(N[C@@H](Cn1ccnc1)c1ccc(Cl)cc1Cl)c1ccc(-c2nnc(-c3ccc(OCC(F)(F)F)cc3F)o2)cc1 [Compound 8, (R)-N-(1-(2,4-Dichlorophenyl)-2-(1H-imidazol-1-yl)ethyl)-4-(5-(2-fluoro-4-(2,2,2-trifluoroethoxy)phenyl)-1,3,4-oxadiazol-2-yl)benzamide]	16.5 mL/min/kg body weight	9.24 mL/min/kg body weight	33.5 mL/min/kg body weight	64.3 mL/min/kg body weight	87.7 mL/min/kg body weight	44.4 mL/min/kg body weight		
[2H]c1c([2H])c([2H])c(-c2ccc([C@H](Cn3ccnc3)NC(=O)c3ccc(-c4nnc(-c5ccccc5)o4)cc3)c(Cl)c2)c([2H])c1[2H] [Compound 5, (R)-N-(1-(3-Chloro-[1,1´-biphenyl]-4-yl-2´,3´,4´,5´,6´-d5)-2-(1H-imidazol-1-yl)ethyl)-4-(5-phenyl-1,3,4-oxadiazol-2-yl)benzamide]	21.2 mL/min/kg body weight	10.6 mL/min/kg body weight	45.6 mL/min/kg body weight	131 mL/min/kg body weight	220 mL/min/kg body weight	63.9 mL/min/kg body weight	<16 h	concentration at 4 h ([4]; blood): 4 ± 2 µM; concentration at 4 h ([4]; brain): 0.2 µM; concentration at 4 h ([4]; heart): 3 ± 0.5 µM; concentration at 4 h ([4]; lung): 26 ± 4 µM; Cp,max, fold lower (vs compound 4) ([4]; single oral 25 mg/kg): 2 fold
O=C(N[C@@H](Cn1ccnc1)c1ccc(-c2ccccc2)cc1Cl)c1ccc(-c2nnc(-c3ccccc3)o2)cc1 [Compound 4, (R)-N-(1-(3-Chloro-[1,1´-biphenyl]-4-yl)-2-(1H-imidazol-1-yl)ethyl)-4-(5-phenyl-1,3,4-oxadiazol-2-yl)benzamide]	20.9 mL/min/kg body weight	10.5 mL/min/kg body weight	46.9 mL/min/kg body weight	142 mL/min/kg body weight	34.2 mL/min/kg body weight	24.8 mL/min/kg body weight	<10 h	Plasma Cp, max ([4]; Balb/c mice, single oral dose 25 mg/kg, nd = below 0.1 μM (detection limit)): 28 µM
CS(=O)(=O)c1ccc(-c2ccc([C@H](Cn3ccnc3)NC(=O)c3ccc(-c4nnc(-c5ccccc5)o4)cc3)c(Cl)c2)cc1 [Compound 6, (R)-N-(1-(3-Chloro-4´-(methylsulfonyl)-[1,1´-biphenyl]-4-yl)-2-(1H-imidazol-1-yl)ethyl)-4-(5-phenyl-1,3,4-oxadiazol-2-yl)benzamide]	11.6 mL/min/kg body weight	7.46 mL/min/kg body weight	31.7 mL/min/kg body weight	58.1 mL/min/kg body weight	127 mL/min/kg body weight	52.6 mL/min/kg body weight		Oral bioavailability ([4]; single oral 25 mg/kg, no trace in plasma or tissues except intestine): not orally bioavailable
O=C(N[C@@H](Cn1ccnc1)c1ccc(Cl)cc1Cl)c1ccc(-c2nnc(-c3ccccc3)o2)cc1 [VNI, (R)-N-(1-(2,4-dichlorophenyl)-2-(1H-imidazol-1-yl)ethyl)-4-(5-phenyl-1,3,4-oxadiazol-2-yl)benzamide]								Acute toxicity [5]: no acute toxicity
O=C(N[C@@H](Cn1ccnc1)c1ccc(Cl)cc1Cl)c1ccc(-c2nnc(-c3ccc(F)c(F)c3)o2)cc1 [Compound 9, (R)-N-(1-(2,4-Dichlorophenyl)-2-(1H-imidazol-1-yl)ethyl)-4-(5-(3,4-difluorophenyl)-1,3,4-oxadiazol-2-yl)benzamide]	7.53 mL/min/kg body weight	5.54 mL/min/kg body weight	21.4 mL/min/kg body weight	30.9 mL/min/kg body weight	55.8 mL/min/kg body weight	34.5 mL/min/kg body weight		Inhibition of Y strain T. cruzi CYP51A enzymatic activity [6]: stronger potency; Apparent binding affinity to Y strain T. cruzi CYP51A [7]: low nanomolar concentration range; Apparent binding affinity to L. infantum CYP51 [8]: low nanomolar concentration range; Acute toxicity, clinical observation [9]: No detectable side effects
(R)-N-(1-(3-Chloro-4´-(trifluoromethyl)-[1,1´-biphenyl]-4-yl)-2-(1H-imidazol-1-yl)ethyl)-4-(5-(pyridin-4-yl)-1,3,4-oxadiazol-2-yl)benzamide [Compound 3]	23.5 mL/min/kg body weight	11.1 mL/min/kg body weight	29.9 mL/min/kg body weight	52.3 mL/min/kg body weight	99.0 mL/min/kg body weight	47.1 mL/min/kg body weight		t½ (in vitro half-life), Human [1, 10]: 53 min; t½ (in vitro half-life), Rat [2, 11]: 54 min; t½ (in vitro half-life), Mouse [3, 12]: 55 min; Tissue distribution, Heart [4, 14]: 0.1 µM; Tissue distribution, Liver [4, 14]: 0.4 µM; Tissue distribution, Lung [4, 14]: 1 ± 1 µM
O=C(N[C@@H](Cn1ccnc1)c1ccc(-c2ccc(F)cc2)cc1Cl)c1ccc(-c2nnc(-c3ccccn3)o2)cc1 [Compound 2, (R)-N-(1-(3-Chloro-4´-fluoro-[1,1´-biphenyl]-4-yl)-2-(1H-imidazol-1-yl)ethyl)-4-(5-(pyridin-2-yl)-1,3,4-oxadiazol-2-yl)benzamide]	22.3 mL/min/kg body weight	10.8 mL/min/kg body weight	20.8 mL/min/kg body weight	29.7 mL/min/kg body weight	105 mL/min/kg body weight	48.4 mL/min/kg body weight	10 h	
